Converted amounts (≈) assume the structure as drawn.
Key:
[1] = In vitro anti-inflammatory activity using hen egg assessed as inhibition of heat-induced egg albumin denaturation at 31.25 ug/ml incubated at 37 +/- 2 degC for 15 mins followed by incubation at 70 degC for 5 mins by UV spectrophotometric method relative to control; format: functional
Procedure, shortened: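 The 5 mL mix held 0.2 mL fresh hen egg albumin, 2.8 mL PBS pH 6.4 and 2 mL test solution, with water in place of test solution as control. It was held 15 min at 37±2 °C, heated 5 min at 70 °C and cooled, then absorbance was read at 660 nm against a vehicle blank. % inhibition = 100×(Abs control − Abs sample)/Abs control.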

Pseudomonas aeruginosa = assay: Antibacterial activity against Pseudomonas aeruginosa MTCC 25668 after 24 hrs by broth microdilution method; format: functional; details: MTCC 25668, 24 h
Procedure, shortened: (§1)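 Broth tube dilution MIC in Brain Heart Infusion broth, triplicate per strain. Strains were subcultured at 35 °C for 48 h, then log-phase inoculum was grown from 3–5 colonies at 35 °C for 2–6 h and adjusted to 0.5 McFarland. […] serial dilutions were made over 10 tubes, with a media-plus-culture tube as negative control. Incubation was 24 h at 37 °C, and growth was read as turbidity.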

Staphylococcus aureus = assay: Antibacterial activity against Staphylococcus aureus MTCC 12598 after 24 hrs by broth microdilution method; format: functional; details: MTCC 12598, 24 h; procedure, shortened: as §1
Enterococcus faecalis = assay: Antibacterial activity against Enterococcus faecalis MTCC 35550 after 24 hrs by broth microdilution method; format: functional; details: MTCC 35550, 24 h; procedure, shortened: as §1
Escherichia coli = assay: Antibacterial activity against Escherichia coli MTCC 443 after 24 hrs by broth microdilution method; format: functional; details: MTCC 443, 24 h; procedure, shortened: as §1
[2] = Potency index, ratio of compound effect to aceclofenac effect for in vitro anti-inflammatory activity using hen egg assessed as inhibition of heat-induced egg albumin denaturation

Row | SMILES | inhibition [1] | MIC (Pseudomonas aeruginosa) | MIC (Staphylococcus aureus) | MIC (Enterococcus faecalis) | MIC (Escherichia coli) | Ratio [2]
1 | Cc1ccc2oc(=O)cc(C(CC(=O)O)c3c(C)n[nH]c3O)c2c1 (stereo unspecified) | 37.4% | 25 µg/mL (≈ 76.1 µM) | 3.12 µg/mL (≈ 9.52 µM) | 6.25 µg/mL (≈ 19 µM) | 12.5 µg/mL (≈ 38.1 µM) | –
2 | Cc1n[nH]c2c1C(c1cc(=O)oc3ccc(Cl)cc13)C(C#N)=C(N)O2 (stereo unspecified) | 28% | 12.5 µg/mL (≈ 35.2 µM) | 3.12 µg/mL (≈ 8.81 µM) | 6.25 µg/mL (≈ 17.6 µM) | 3.12 µg/mL (≈ 8.81 µM) | –
3 | Cc1n[nH]c(O)c1C(CC(=O)O)c1cc(=O)oc2ccc(Cl)cc12 (stereo unspecified) | 42.6% | 50 µg/mL (≈ 143 µM) | 1.56 µg/mL (≈ 4.47 µM) | 6.25 µg/mL (≈ 17.9 µM) | 25 µg/mL (≈ 71.7 µM) | 10
4 | Cc1n[nH]c(O)c1C(CC(=O)O)c1cc(=O)oc2c1ccc1ccccc12 (stereo unspecified) | 39.8% | 12.5 µg/mL (≈ 34.3 µM) | 6.25 µg/mL (≈ 17.2 µM) | 12.5 µg/mL (≈ 34.3 µM) | 6.25 µg/mL (≈ 17.2 µM) | –
5 | O=C(O)COC(=O)Cc1ccccc1Nc1c(Cl)cccc1Cl | 5.5% | – | – | – | – | –
6 | Cc1n[nH]c2c1C(c1cc(=O)oc3c1ccc1ccccc13)CC(=O)O2 (stereo unspecified) | 1.89% | 6.25 µg/mL (≈ 18 µM) | 12.5 µg/mL (≈ 36.1 µM) | 12.5 µg/mL (≈ 36.1 µM) | 12.5 µg/mL (≈ 36.1 µM) | –
7 | COc1ccc2oc(=O)cc(C3C(C#N)=C(N)Oc4[nH]nc(C)c43)c2c1 (stereo unspecified) | 19.1% | 1.56 µg/mL (≈ 4.45 µM) | 3.12 µg/mL (≈ 8.92 µM) | 12.5 µg/mL (≈ 35.7 µM) | 6.25 µg/mL (≈ 17.8 µM) | –
8 | Cc1ccc2c(C3CC(=O)Oc4[nH]nc(C)c43)cc(=O)oc2c1 (stereo unspecified) | 15.8% | 6.25 µg/mL (≈ 20.1 µM) | 6.25 µg/mL (≈ 20.1 µM) | 6.25 µg/mL (≈ 20.1 µM) | 12.5 µg/mL (≈ 40.3 µM) | –
9 | Cc1ccc2c(C(CC(=O)O)c3c(C)n[nH]c3O)cc(=O)oc2c1 (stereo unspecified) | 40.6% | 12.5 µg/mL (≈ 38.1 µM) | 3.12 µg/mL (≈ 9.52 µM) | 6.25 µg/mL (≈ 19 µM) | 6.25 µg/mL (≈ 19 µM) | –
10 | Cc1ccc2oc(=O)cc(C3C(C#N)=C(N)Oc4[nH]nc(C)c43)c2c1 (stereo unspecified) | 10.3% | 12.5 µg/mL (≈ 37.4 µM) | 6.25 µg/mL (≈ 18.7 µM) | 12.5 µg/mL (≈ 37.4 µM) | 12.5 µg/mL (≈ 37.4 µM) | –
11 | CCOC(=O)C1=C(N)Oc2[nH]nc(C)c2C1c1cc(=O)oc2ccc(Cl)cc12 (stereo unspecified) | 39.1% | 50 µg/mL (≈ 124 µM) | 3.12 µg/mL (≈ 7.78 µM) | 6.25 µg/mL (≈ 15.6 µM) | 6.25 µg/mL (≈ 15.6 µM) | –
12 | CCOC(=O)C1=C(N)Oc2[nH]nc(C)c2C1c1cc(=O)oc2ccc(OC)cc12 (stereo unspecified) | 51.4% | 6.25 µg/mL (≈ 15.7 µM) | 1.56 µg/mL (≈ 3.93 µM) | 3.12 µg/mL (≈ 7.86 µM) | 6.25 µg/mL (≈ 15.7 µM) | 10
13 | COc1ccc2oc(=O)cc(C(CC(=O)O)c3c(C)n[nH]c3O)c2c1 (stereo unspecified) | 63.1% | 6.25 µg/mL (≈ 18.2 µM) | 0.78 µg/mL (≈ 2.27 µM) | 1.56 µg/mL (≈ 4.53 µM) | 3.12 µg/mL (≈ 9.08 µM) | 10
14 | O=C(O)c1cn(C2CC2)c2cc(N3CCNCC3)c(F)cc2c1=O [CIPROFLOXACIN] | – | – | – | 6.25 µg/mL (≈ 18.9 µM) | 3.12 µg/mL (≈ 9.43 µM) | –
15 | COc1ccc2oc(=O)cc(C3CC(=O)Oc4[nH]nc(C)c43)c2c1 (stereo unspecified) | 29.3% | 6.25 µg/mL (≈ 19.2 µM) | 3.12 µg/mL (≈ 9.58 µM) | 6.25 µg/mL (≈ 19.2 µM) | 6.25 µg/mL (≈ 19.2 µM) | –
16 | CCOC(=O)C1=C(N)Oc2[nH]nc(C)c2C1c1cc(=O)oc2ccc(C)cc12 (stereo unspecified) | 24.8% | 6.25 µg/mL (≈ 16.4 µM) | 3.12 µg/mL (≈ 8.19 µM) | 6.25 µg/mL (≈ 16.4 µM) | 12.5 µg/mL (≈ 32.8 µM) | –
17 | Cc1ccc2c(C3C(C#N)=C(N)Oc4[nH]nc(C)c43)cc(=O)oc2c1 (stereo unspecified) | 7.6% | 3.12 µg/mL (≈ 9.35 µM) | 6.25 µg/mL (≈ 18.7 µM) | 12.5 µg/mL (≈ 37.4 µM) | 0.78 µg/mL (≈ 2.33 µM) | –
18 | Cc1n[nH]c2c1C(c1cc(=O)oc3ccc(Cl)cc13)CC(=O)O2 (stereo unspecified) | 3.27% | 12.5 µg/mL (≈ 37.8 µM) | 6.25 µg/mL (≈ 18.9 µM) | 12.5 µg/mL (≈ 37.8 µM) | 6.25 µg/mL (≈ 18.9 µM) | –
19 | Cc1n[nH]c2c1C(c1cc(=O)oc3c1ccc1ccccc13)C(C#N)=C(N)O2 (stereo unspecified) | 14.4% | 25 µg/mL (≈ 67.5 µM) | 6.25 µg/mL (≈ 16.9 µM) | 12.5 µg/mL (≈ 33.8 µM) | 25 µg/mL (≈ 67.5 µM) | –
20 | Cc1ccc2oc(=O)cc(C3CC(=O)Oc4[nH]nc(C)c43)c2c1 (stereo unspecified) | 16% | 12.5 µg/mL (≈ 40.3 µM) | 6.25 µg/mL (≈ 20.1 µM) | 12.5 µg/mL (≈ 40.3 µM) | 3.12 µg/mL (≈ 10.1 µM) | –
21 | CCOC(=O)C1=C(N)Oc2[nH]nc(C)c2C1c1cc(=O)oc2cc(C)ccc12 (stereo unspecified) | 28.7% | 12.5 µg/mL (≈ 32.8 µM) | 3.12 µg/mL (≈ 8.19 µM) | 25 µg/mL (≈ 65.6 µM) | 3.12 µg/mL (≈ 8.19 µM) | –
22 | CCOC(=O)C1=C(N)Oc2[nH]nc(C)c2C1c1cc(=O)oc2c1ccc1ccccc12 (stereo unspecified) | 37.6% | 6.25 µg/mL (≈ 15 µM) | 3.12 µg/mL (≈ 7.49 µM) | 12.5 µg/mL (≈ 29.9 µM) | 6.25 µg/mL (≈ 15 µM) | –

Source: ChEMBL document CHEMBL4041465, “Synthesis, characterization and molecular docking studies of substituted 4-coumarinylpyrano[2,3-c]pyrazole derivatives as potent antibacterial and anti-inflammatory agents” (2017)
